In brackets after ≈: the same amount, converted by molar mass.
Assays:
[1] = system: Staphylococcus epidermidis; assay: In vitro minimum inhibitory concentration (MIC) against Staphylococcus epidermidis UC12084; assay type: functional
In short: (§1)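 MIC determined by standard broth microdilution, defined as the lowest drug concentration (µg/mL) inhibiting visible growth.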

Staphylococcus aureus [2] = assay: In vitro minimum inhibitory concentration (MIC) against Staphylococcus aureus UC9213; assay type: functional; in short: as §1
Streptococcus pneumoniae = assay: In vitro minimum inhibitory concentration (MIC) against Streptococcus pneumoniae UC9912; assay type: functional; in short: as §1
Enterococcus faecalis = assay: In vitro minimum inhibitory concentration (MIC) against Enterococcus faecalis UC9217; assay type: functional; in short: as §1
Escherichia coli = assay: In vitro minimum inhibitory concentration (MIC) against Escherichia coli UC6674; assay type: functional; in short: as §1
Haemophilus influenzae = assay: In vitro minimum inhibitory concentration (MIC) against Haemophilus influenzae UC30063; assay type: functional; in short: as §1
Moraxella catarrhalis = assay: In vitro minimum inhibitory concentration (MIC) against Moraxella catarrhalis UC30610; assay type: functional; in short: as §1
Staphylococcus aureus [3] = assay: In vitro minimum inhibitory concentration (MIC) against Staphylococcus aureus UC12673; assay type: functional; in short: as §1
Mus musculus = assay: In Vivo effective dose required for antibacterial activity in a systemic mouse infection model (SMIM) upon peroral administration against Staphylococcus aureus UC9213; assay type: functional; conditions: po
In short: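 Compound was given orally at 1 and 5 h after infection. Deaths were monitored for at least 6 days, and ED50 (dose curing 50% of mice) was calculated by probit analysis.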

Rattus norvegicus = species: Rattus norvegicus; assay: Compound was evaluated for metabolic stability via In vitro Rat 5E6 cell at 50 uM concentration; assay type: functional
[4] = Tmax value in Male Sprague-Dawley Rat at dose 25 (mg/kg po) [tmax (h)]; assay type: ADME, organism-based; conditions: in vivo
In short: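 Male Sprague-Dawley rats dosed intravenously or orally. Intact compound measured in plasma by HPLC-UV after protein-precipitation sample preparation. Half-life reported as harmonic mean apparent terminal disposition half-life. Bioavailability is absolute oral bioavailability. Some comparator values are archival data.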

CC(=O)NCC1CC(c2ccc(C3=CCN(C(=O)CO)CC3)cc2)=NO1 (racemic)
MIC [1]: 4 µg/mL (≈ 11.2 µM)
MIC (Staphylococcus aureus [2]): 4 µg/mL (≈ 11.2 µM)
MIC (Streptococcus pneumoniae): 2 µg/mL (≈ 5.6 µM)
MIC (Enterococcus faecalis): 8 µg/mL (≈ 22.4 µM)
MIC (Escherichia coli): > 16 µg/mL
MIC (Haemophilus influenzae): > 16 µg/mL
MIC (Moraxella catarrhalis): > 16 µg/mL
MIC (Staphylococcus aureus [3]): 4 µg/mL (≈ 11.2 µM)

CC(=O)NC[C@H]1CC(c2ccc(-c3ccncc3)cc2)=NO1
MIC [1]: 0.5 µg/mL (≈ 1.69 µM)
MIC (Staphylococcus aureus [2]): 1 µg/mL (≈ 3.39 µM)
MIC (Streptococcus pneumoniae): 0.25 µg/mL (≈ 0.846 µM)
MIC (Enterococcus faecalis): 2 µg/mL (≈ 6.77 µM)
MIC (Escherichia coli): > 16 µg/mL
MIC (Haemophilus influenzae): 16 µg/mL (≈ 54.2 µM)
MIC (Moraxella catarrhalis): 8 µg/mL (≈ 27.1 µM)
MIC (Staphylococcus aureus [3]): 2 µg/mL (≈ 6.77 µM)

CC(=O)NC[C@H]1CC(c2ccc(C3=CCN(C(=O)CO)CC3)cc2)=NO1
MIC [1]: 1 µg/mL (≈ 2.8 µM)
MIC (Staphylococcus aureus [2]): 2 µg/mL (≈ 5.6 µM)
MIC (Streptococcus pneumoniae): 0.5 µg/mL (≈ 1.4 µM)
MIC (Enterococcus faecalis): 4 µg/mL (≈ 11.2 µM)
MIC (Escherichia coli): > 16 µg/mL
MIC (Haemophilus influenzae): > 16 µg/mL
MIC (Moraxella catarrhalis): 8 µg/mL (≈ 22.4 µM)
MIC (Staphylococcus aureus [3]): 2 µg/mL (≈ 5.6 µM)
ED50 (Mus musculus): 6 mg/kg

CC(=O)NC[C@H]1CC(c2ccc(-n3ccc(C#N)c3)c(F)c2)=NO1
MIC [1]: 0.25 µg/mL (≈ 0.766 µM)
MIC (Staphylococcus aureus [2]): 1 µg/mL (≈ 3.06 µM)
MIC (Streptococcus pneumoniae): < 0.125 µg/mL
MIC (Enterococcus faecalis): 1 µg/mL (≈ 3.06 µM)
MIC (Escherichia coli): > 16 µg/mL
MIC (Haemophilus influenzae): 16 µg/mL (≈ 49 µM)
MIC (Moraxella catarrhalis): 4 µg/mL (≈ 12.3 µM)
MIC (Staphylococcus aureus [3]): 0.5 µg/mL (≈ 1.53 µM)

CC(=O)NC[C@H]1CC(c2ccc(-n3cccc3)c(F)c2)=NO1
MIC [1]: 0.5 µg/mL (≈ 1.66 µM)
MIC (Staphylococcus aureus [2]): 2 µg/mL (≈ 6.64 µM)
MIC (Streptococcus pneumoniae): 0.5 µg/mL (≈ 1.66 µM)
MIC (Enterococcus faecalis): 4 µg/mL (≈ 13.3 µM)
MIC (Escherichia coli): > 16 µg/mL
MIC (Haemophilus influenzae): > 16 µg/mL
MIC (Moraxella catarrhalis): 16 µg/mL (≈ 53.1 µM)
MIC (Staphylococcus aureus [3]): 2 µg/mL (≈ 6.64 µM)

CC(=O)NC[C@H]1CC(c2cc(F)c(N3CCOCC3)c(F)c2)=NO1
MIC [1]: 2 µg/mL (≈ 5.89 µM)
MIC (Staphylococcus aureus [2]): 4 µg/mL (≈ 11.8 µM)
MIC (Streptococcus pneumoniae): 1 µg/mL (≈ 2.95 µM)
MIC (Enterococcus faecalis): 4 µg/mL (≈ 11.8 µM)
MIC (Escherichia coli): > 16 µg/mL
MIC (Haemophilus influenzae): > 16 µg/mL
MIC (Moraxella catarrhalis): 8 µg/mL (≈ 23.6 µM)
MIC (Staphylococcus aureus [3]): 4 µg/mL (≈ 11.8 µM)
ED50 (Mus musculus): > 20 mg/kg

CC(=O)NC[C@H]1CC(c2cc(F)c(-n3ccnc3)c(F)c2)=NO1
MIC [1]: 2 µg/mL (≈ 6.24 µM)
MIC (Staphylococcus aureus [2]): 8 µg/mL (≈ 25 µM)
MIC (Streptococcus pneumoniae): 2 µg/mL (≈ 6.24 µM)
MIC (Enterococcus faecalis): 8 µg/mL (≈ 25 µM)
MIC (Escherichia coli): > 16 µg/mL
MIC (Haemophilus influenzae): > 16 µg/mL
MIC (Moraxella catarrhalis): > 16 µg/mL
MIC (Staphylococcus aureus [3]): 4 µg/mL (≈ 12.5 µM)

CC(=O)NC[C@H]1CC(c2ccc(-n3cc(C#N)cn3)c(F)c2)=NO1
MIC [1]: 1 µg/mL (≈ 3.06 µM)
MIC (Staphylococcus aureus [2]): 2 µg/mL (≈ 6.11 µM)
MIC (Streptococcus pneumoniae): 0.5 µg/mL (≈ 1.53 µM)
MIC (Enterococcus faecalis): 4 µg/mL (≈ 12.2 µM)
MIC (Escherichia coli): > 16 µg/mL
MIC (Haemophilus influenzae): 16 µg/mL (≈ 48.9 µM)
MIC (Moraxella catarrhalis): 8 µg/mL (≈ 24.4 µM)
MIC (Staphylococcus aureus [3]): 2 µg/mL (≈ 6.11 µM)

CC(=O)NC[C@H]1CN(c2ccc(N3CCOCC3)c(F)c2)C(=O)O1 [LINEZOLID]
MIC [1]: 1 µg/mL (≈ 2.96 µM)
Remaining at 40 min (Rattus norvegicus): 97%
Tmax [4]: 18.6 min
MIC (Escherichia coli): > 32 µg/mL
MIC (Haemophilus influenzae): 16 µg/mL (≈ 47.4 µM)
MIC (Moraxella catarrhalis): 8 µg/mL (≈ 23.7 µM)

CC(=O)NC[C@@H]1CC(c2ccc(C3=CCN(C(=O)CO)CC3)cc2)=NO1
MIC [1]: > 16 µg/mL
MIC (Staphylococcus aureus [2]): > 16 µg/mL
MIC (Streptococcus pneumoniae): > 16 µg/mL
MIC (Enterococcus faecalis): > 16 µg/mL
MIC (Escherichia coli): > 16 µg/mL
MIC (Haemophilus influenzae): > 16 µg/mL
MIC (Moraxella catarrhalis): > 16 µg/mL
MIC (Staphylococcus aureus [3]): > 16 µg/mL

COC(=O)N1CC=C(c2ccc(C3=NOC(CNC(C)=O)C3)cc2)CC1 (stereo unspecified)
MIC [1]: 8 µg/mL (≈ 22.4 µM)
MIC (Staphylococcus aureus [2]): 16 µg/mL (≈ 44.8 µM)
MIC (Streptococcus pneumoniae): 4 µg/mL (≈ 11.2 µM)
MIC (Enterococcus faecalis): 16 µg/mL (≈ 44.8 µM)
MIC (Escherichia coli): > 16 µg/mL
MIC (Haemophilus influenzae): > 16 µg/mL
MIC (Moraxella catarrhalis): > 16 µg/mL
MIC (Staphylococcus aureus [3]): 16 µg/mL (≈ 44.8 µM)

CC(=O)NC[C@H]1CC(c2cc(F)c(N3CCN(C(=O)CO)CC3)c(F)c2)=NO1
MIC [1]: 0.5 µg/mL (≈ 1.26 µM)
MIC (Staphylococcus aureus [2]): 2 µg/mL (≈ 5.05 µM)
MIC (Streptococcus pneumoniae): 0.5 µg/mL (≈ 1.26 µM)
MIC (Enterococcus faecalis): 2 µg/mL (≈ 5.05 µM)
MIC (Escherichia coli): > 16 µg/mL
MIC (Haemophilus influenzae): 16 µg/mL (≈ 40.4 µM)
MIC (Moraxella catarrhalis): 8 µg/mL (≈ 20.2 µM)
MIC (Staphylococcus aureus [3]): 1 µg/mL (≈ 2.52 µM)
ED50 (Mus musculus): 5 mg/kg

COC(=O)N1CC=C(c2ccc(-c3cc(CNC(C)=O)on3)cc2)CC1
MIC [1]: > 16 µg/mL
MIC (Staphylococcus aureus [2]): > 16 µg/mL
MIC (Streptococcus pneumoniae): > 16 µg/mL
MIC (Enterococcus faecalis): > 16 µg/mL
MIC (Escherichia coli): > 16 µg/mL
MIC (Haemophilus influenzae): > 16 µg/mL
MIC (Moraxella catarrhalis): > 16 µg/mL
MIC (Staphylococcus aureus [3]): > 16 µg/mL

CC(=O)NCC1CC(c2ccc(Br)cc2)=NO1 (stereo unspecified)
MIC [1]: > 16 µg/mL
MIC (Staphylococcus aureus [2]): > 16 µg/mL
MIC (Streptococcus pneumoniae): > 16 µg/mL
MIC (Enterococcus faecalis): > 16 µg/mL
MIC (Escherichia coli): > 16 µg/mL
MIC (Haemophilus influenzae): > 16 µg/mL
MIC (Moraxella catarrhalis): > 16 µg/mL
MIC (Staphylococcus aureus [3]): > 16 µg/mL

CC(=O)NCC1CC(c2cc(F)c(N3CCOCC3)c(F)c2)=NO1 (racemic)
MIC [1]: 4 µg/mL (≈ 11.8 µM)
MIC (Staphylococcus aureus [2]): 8 µg/mL (≈ 23.6 µM)
MIC (Streptococcus pneumoniae): 2 µg/mL (≈ 5.89 µM)
MIC (Enterococcus faecalis): 8 µg/mL (≈ 23.6 µM)
MIC (Escherichia coli): > 16 µg/mL
MIC (Haemophilus influenzae): > 16 µg/mL
MIC (Moraxella catarrhalis): 16 µg/mL (≈ 47.2 µM)
MIC (Staphylococcus aureus [3]): 8 µg/mL (≈ 23.6 µM)
